Data published in ChEMBL document CHEMBL1123478, “Synthesis and antineoplastic activity of bis[[[(alkylamino)carbonyl]oxy]methyl]-substituted 3-pyrrolines as prodrugs of tumor inhibitory pyrrole bis(carbamates)” (1986).
Where “and” joins values, the source holds several entries; their conditions need not be identical. Equal values may be shown once. Each block holds one compound with its values, some of them ahead of it.

Assays:
Mus musculus [1] = test: Body weight difference the relation of the test animal to control animal weight was calculated at the 120 mg/kg doses; type: functional
In short: (§1)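 P388 leukemia ascitic fluid implanted intraperitoneally into CD2F1 mice. Dosing was intraperitoneal, starting 24 h after inoculation, once daily for five doses, as a suspension in saline and Tween 80 made fresh each day. Some compounds were given in Klucel (hydroxypropylcellulose) or in saline/Tween/alcohol instead. Acute toxicity was checked on day 5 and the study was evaluated on day 30.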

Mus musculus [2] = test: Body weight difference the relation of the test animal to control animal weight was calculated at the 15 mg/kg doses; type: functional; in short: as §1
Mus musculus [3] = test: Body weight difference the relation of the test animal to control animal weight was calculated at the 30 mg/kg doses; type: functional; in short: as §1
Mus musculus [4] = test: Body weight difference the relation of the test animal to control animal weight was calculated at the 60 mg/kg doses; type: functional; in short: as §1
Mus musculus [5] = test: Body weight difference the relation of the test animal to control animal weight was calculated at the 7.5 mg/kg doses; type: functional; in short: as §1
Mus musculus [6] = test: Tumor cell population at the end of treatment relative to its size at the beginning of the treatment was calculated at the 15 mg/kg doses; type: functional; in short: as §1
Mus musculus [7] = test: Tumor cell population at the end of treatment relative to its size at the beginning of the treatment was calculated at the 30 mg/kgd oses; type: functional; conditions: dose 30 mg/kg; in short: as §1
Mus musculus [8] = test: Tumor cell population at the end of treatment relative to its size at the beginning of the treatment was calculated at the 7.5 mg/kg doses; type: functional; in short: as §1
P388 [9] = test: Compound was tested for antitumor activity against P388 lymphocytic leukemia at the dose 15 mg/kg; type: functional, Mus musculus; in short: as §1
P388 [10] = test: Compound was tested for antitumor activity against P388 lymphocytic leukemia at the dose 30 mg/kg; type: functional, Mus musculus; in short: as §1
P388 [11] = test: Compound was tested for antitumor activity against P388 lymphocytic leukemia at the dose 7.5 mg/kg; type: functional, Mus musculus; in short: as §1
[12] = Rate constants were calculated for the compound by linear regression analysis
Mus musculus [13] = test: Body weight difference the relation of the test animal to control animal weight was calculated at the 100 mg/kg doses; type: functional; in short: as §1
Mus musculus [14] = test: Body weight difference the relation of the test animal to control animal weight was calculated at the 12.5 mg/kg doses; type: functional; in short: as §1
Mus musculus [15] = test: Body weight difference the relation of the test animal to control animal weight was calculated at the 25 mg/kg doses; type: functional; in short: as §1
Mus musculus [16] = test: Body weight difference the relation of the test animal to control animal weight was calculated at the 50 mg/kg doses; type: functional; in short: as §1
Mus musculus [17] = test: Tumor cell population at the end of treatment relative to its size at the beginning of the treatment was calculated at the 25 mg/kg doses; type: functional; in short: as §1
Mus musculus [18] = test: Tumor cell population at the end of treatment relative to its size at the beginning of the treatment was calculated at the 50 mg/kg doses; type: functional; in short: as §1
Mus musculus [19] = test: Tumor cell population at the end of treatment relative to its size at the beginning of the treatment was calculated at the 12.5 mg/kg doses; type: functional; in short: as §1
P388 [20] = test: Compound was tested for antitumor activity against P388 lymphocytic leukemia at the dose 12.5 mg/kg; type: functional, Mus musculus; in short: as §1
P388 [21] = test: Compound was tested for antitumor activity against P388 lymphocytic leukemia at the dose 25 mg/kg; type: functional, Mus musculus; in short: as §1
P388 [22] = test: Compound was tested for antitumor activity against P388 lymphocytic leukemia at the dose 50 mg/kg; type: functional, Mus musculus; in short: as §1
Mus musculus [23] = test: Body weight difference the relation of the test animal to control animal weight was calculated at the 240 mg/kg doses; type: functional; in short: as §1
Mus musculus [24] = test: Body weight difference the relation of the test animal to control animal weight was calculated at the 480 mg/kg doses; type: functional; in short: as §1
Mus musculus [25] = test: Tumor cell population at the end of treatment relative to its size at the beginning of the treatment was calculated at the 120 mg/kg doses; type: functional; in short: as §1
Mus musculus [26] = test: Tumor cell population at the end of treatment relative to its size at the beginning of the treatment was calculated at the 240 mg/kg doses; type: functional; in short: as §1
Mus musculus [27] = test: Tumor cell population at the end of treatment relative to its size at the beginning of the treatment was calculated at the 480 mg/kg doses; type: functional; in short: as §1
Mus musculus [28] = test: Tumor cell population at the end of treatment relative to its size at the beginning of the treatment was calculated at the 60 mg/kg doses; type: functional; in short: as §1
P388 [29] = test: Compound was tested for antitumor activity against P388 lymphocytic leukemia at the dose 60 mg/kg; type: functional, Mus musculus; in short: as §1
P388 [30] = test: Compound was tested for antitumor activity against P388 lymphocytic leukemia at the dose 120 mg/kg; type: functional, Mus musculus; in short: as §1
P388 [31] = test: Compound was tested for antitumor activity against P388 lymphocytic leukemia at the dose 480 mg/kg; type: functional, Mus musculus; in short: as §1
P388 [32] = test: Compound was tested for antitumor activity against P388 lymphocytic leukemia at the dose 240 mg/kg; type: functional, Mus musculus; in short: as §1
Mus musculus [33] = test: Tumor cell population at the end of treatment relative to its size at the beginning of the treatment was calculated at the 100 mg/kg doses; type: functional; in short: as §1
P388 [34] = test: Compound was tested for antitumor activity against P388 lymphocytic leukemia at the dose 100 mg/kg; type: functional, Mus musculus; in short: as §1
Mus musculus [35] = test: Body weight difference the relation of the test animal to control animal weight was calculated at the 200 mg/kg doses; type: functional; in short: as §1
Mus musculus [36] = test: Body weight difference the relation of the test animal to control animal weight was calculated at the 400 mg/kg doses; type: functional; in short: as §1
P388 [37] = test: Compound was tested for antitumor activity against P388 lymphocytic leukemia at the dose 200 mg/kg; type: functional, Mus musculus; in short: as §1
P388 [38] = test: Compound was tested for antitumor activity against P388 lymphocytic leukemia at the dose 400 mg/kg; type: functional, Mus musculus; in short: as §1
Mus musculus [39] = test: Tumor cell population at the end of treatment relative to its size at the beginning of the treatment was calculated at the 150 mg/kg doses; type: functional; conditions: dose 15 mg/kg; in the assay text read “15 mg/kg doses” for “150 mg/kg doses”; in short: as §1

K' [12]: 0.0935 abs/time
Compound: CC(C)NC(=O)OCc1cn(C)c(-c2ccccc2)c1COC(=O)NC(C)C
BDW (Mus musculus [1]): -4.6 g
BDW (Mus musculus [2]): -0.1 g
BDW (Mus musculus [3]): -2.3 g
BDW (Mus musculus [4]): -4 g
BDW (Mus musculus [5]): 0.1 g
KE (Mus musculus [6]): -0.04
KE (Mus musculus [7]): -0.15
KE (Mus musculus [8]): -0.04
T/C (P388 [9]): 148%
T/C (P388 [10]): 100%
T/C (P388 [11]): 127%

Compound: CNC(=O)OCC1=C(COC(=O)NC)[C@@H](c2ccccc2)N(C)[C@H]1c1ccccc1
BDW (Mus musculus [13]): -4.3 g
BDW (Mus musculus [14]): -0.1 g
BDW (Mus musculus [15]): -1.4 g
BDW (Mus musculus [16]): -1.7 g
KE (Mus musculus [17]): 0
KE (Mus musculus [18]): 1.06
KE (Mus musculus [19]): -1.16
T/C (P388 [20]): 116%
T/C (P388 [21]): 136%
T/C (P388 [22]): 154%

K' [12]: 1.68 abs/time
Compound: Cc1c(COC(=O)NC(C)C)c(COC(=O)NC(C)C)c(-c2ccccc2)n1C

K' [12]: 0.0516 abs/time
Compound: CC(C)NC(=O)OCc1cn(C)c(-c2ccc(F)cc2)c1COC(=O)NC(C)C
BDW (Mus musculus [2]): -0.4 g
BDW (Mus musculus [3]): -2.2 g
BDW (Mus musculus [4]): -2.7 g
KE (Mus musculus [6]): 0.04
KE (Mus musculus [7]): 0.21
T/C (P388 [9]): 145%
T/C (P388 [10]): 188%

K' [12]: 0.00605 abs/time
Compound: CC(C)NC(=O)OCc1cn(C)c(-c2ccc(Cl)c(Cl)c2)c1COC(=O)NC(C)C
BDW (Mus musculus [1]): -1.6 g
BDW (Mus musculus [23]): -2.7 g
BDW (Mus musculus [24]): -3.6 g
BDW (Mus musculus [4]): -0.8 g
KE (Mus musculus [25]): -0.39
KE (Mus musculus [26]): 2.43
KE (Mus musculus [27]): 3.4
KE (Mus musculus [28]): -1.15
T/C (P388 [29]): 117%
T/C (P388 [30]): 133%
T/C (P388 [31]): 169%
T/C (P388 [32]): 160%

Compound: CC(C)NC(=O)OCC1=C(COC(=O)NC(C)C)C(c2ccc(F)cc2)N(C)C1 (configuration not stated)
BDW (Mus musculus [1]): -2.7 g
BDW (Mus musculus [23]): -2.7 g
BDW (Mus musculus [4]): -0.2 g
T/C (P388 [29]): 112%
T/C (P388 [30]): 131%
T/C (P388 [32]): 137%

Compound: CC(C)NC(=O)OCC1=C(COC(=O)NC(C)C)C(c2ccccc2)N(C)C1 (configuration not stated)
BDW (Mus musculus [13]): -2.2 g
BDW (Mus musculus [14]): 0 g
BDW (Mus musculus [15]): -0.9 g
BDW (Mus musculus [16]): -2 g
KE (Mus musculus [17]): 0
KE (Mus musculus [18]): 0.53
KE (Mus musculus [33]): 5.18
KE (Mus musculus [19]): 0.84
T/C (P388 [34]): 225%
T/C (P388 [20]): 121%
T/C (P388 [21]): 136%
T/C (P388 [22]): 145%

K' [12]: 0.449 abs/time
Compound: COc1ccc2c(c1)CCn1cc(COC(=O)NC(C)C)c(COC(=O)NC(C)C)c1-2
BDW (Mus musculus [2]): -3 g
BDW (Mus musculus [3]): -3.1 g
BDW (Mus musculus [5]): -2.6 g
KE (Mus musculus [6]): -0.04
KE (Mus musculus [8]): 0.16
T/C (P388 [9]): 125%
T/C (P388 [11]): 175%

Compound: CC(C)NC(=O)OCC1=C(COC(=O)NC(C)C)C(c2ccc(Cl)c(Cl)c2)N(C)C1 (configuration not stated)
BDW (Mus musculus [1]): -1.6 g
BDW (Mus musculus [23]): -2.5 g
BDW (Mus musculus [4]): -1.3 g
T/C (P388 [29]): 110%
T/C (P388 [30]): 117%
T/C (P388 [32]): 119%

Compound: CC(C)NC(=O)OCC1=C(COC(=O)NC(C)C)C(C)(C)N(C)C1c1ccccc1 (configuration not stated)
BDW (Mus musculus [13]): -0.3 g
BDW (Mus musculus [35]): -0.1 g
BDW (Mus musculus [36]): -2.3 g
BDW (Mus musculus [16]): 0.5 g
T/C (P388 [34]): 113%
T/C (P388 [37]): 108%
T/C (P388 [38]): 107%
T/C (P388 [22]): 108%

K' [12]: 0.231 abs/time
Compound: COc1ccc(-c2c(COC(=O)NC(C)C)c(COC(=O)NC(C)C)cn2C)cc1
BDW (Mus musculus [2]): 0 g
BDW (Mus musculus [3]): 0.4 g
BDW (Mus musculus [4]): -0.8 g
KE (Mus musculus [39]): -0.06
KE (Mus musculus [7]): -0.08
KE (Mus musculus [28]): 0.1
T/C (P388 [9]): 123%
T/C (P388 [10]): 117%
T/C (P388 [29]): 164%

Compound: COc1ccc(C2C(COC(=O)NC(C)C)=C(COC(=O)NC(C)C)CN2C)cc1 (configuration not stated)
BDW (Mus musculus [1]; 120 mg/kg): -1.9 g and -1.2 g
T/C (P388 [29]): 158%
T/C (P388 [30]): 110%

Compound: CC(C)NC(=O)OCC1=C(COC(=O)NC(C)C)[C@@H](c2ccccc2)N(C)[C@H]1c1ccccc1
BDW (Mus musculus [13]): -3 g
BDW (Mus musculus [14]): 0 g
BDW (Mus musculus [15]): -1.2 g
BDW (Mus musculus [16]): -2.3 g
KE (Mus musculus [17]): 0.16
KE (Mus musculus [18]): 0.53
KE (Mus musculus [33]): 3.06
KE (Mus musculus [19]): -0.9
T/C (P388 [34]): 189%
T/C (P388 [20]): 120%
T/C (P388 [21]): 139%
T/C (P388 [22]): 145%

K' [12]: 0.00154 abs/time
Compound: CC(C)NC(=O)OCc1cn2c(c1COC(=O)NC(C)C)-c1cc(Cl)c(Cl)cc1CC2
BDW (Mus musculus [1]): -2.2 g
BDW (Mus musculus [23]): -2.3 g
BDW (Mus musculus [24]): -3.2 g
BDW (Mus musculus [4]): -0.4 g
KE (Mus musculus [25]): -0.68
KE (Mus musculus [26]): 0.1
KE (Mus musculus [27]): 5.05
KE (Mus musculus [28]): -1.54
T/C (P388 [29]): 86%
T/C (P388 [30]): 130%
T/C (P388 [31]): 185%
T/C (P388 [32]): 137%
